7 compounds from ChEMBL document CHEMBL1149434 (J Med Chem, 2006) can be followed below.

Activity calls are given as the source filed them. The rule behind the calls is not given here. Where only a bound is given, the exact number is not on record here.

The subject of experiment [1] is Peritoneal macrophage cell. The experiment is described as follows: Ability to suppress […] production by LPS-activated peritoneal macrophages form C57BL/6 mice at 4 ug/ml. Type of experiment: functional, cell-based. The conditions noted are these: Mus musculus. The essentials:
(§1)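 Elicited peritoneal macrophages were prepared as for TNF. They were exposed to ethanol-dissolved cannabinoids diluted in DMEM, plus LPS 1 µg/mL, for 24 h. Nitrite in 100 µL supernatant was mixed with an equal volume of Griess reagent for 10 min at room temperature and read at 550 nm. Values came from a nitrite standard curve. Mean ± SD of three pooled experiments.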

For experiment [2], the system named is Peritoneal macrophage cell. The experiment is described as follows: Ability to suppress […] production by LPS-activated peritoneal macrophages form C57BL/6 mice at 8 ug/ml. It is filed as functional, cell-based. The conditions noted are these: Mus musculus. Put shortly:
as §1

The subject of experiment [3] is RAW264.7. Put plainly: Ability to suppress the production of reactive oxygen intermediates by activated RAW 264.7 macrophages from BALB/c mice at 4 ug/ml. Type of experiment: functional. Put shortly:
(§2)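 RAW 264.7 cells were grown in DMEM with 5% FCS and LPS-activated (1 µg/mL, 24 h). Cells (5 × 10^5 in 0.5 mL) were incubated 24 h with cannabinoids dissolved in ethanol and diluted in Hanks. Luminol and zymosan were then added and chemiluminescence was read immediately. Mean ± SD of three pooled experiments.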

In experiment [4] the test system is Peritoneal macrophage cell. The experiment is described as follows: Ability to suppress TNFalpha production by LPS-activated peritoneal macrophages form C57BL/6 mice at 4 ug/ml. It is filed as functional, cell-based. To be noted: Mus musculus.
Experiment [5] addresses Cannabinoid receptor 1 (Rattus norvegicus, UniProt P20272). The experiment is described as follows: Displacement of [3H]HU243 from CB1 receptor in Sabra rat brain. For orientation: Displacement assays read how much labelled ligand stays bound in the presence of the test substance.
The test system of experiment [6] is RAW264.7. Put plainly: Ability to suppress the production of reactive oxygen intermediates by activated RAW 264.7 macrophages from BALB/c mice at 8 ug/ml. Type of experiment: functional, Mus musculus. The essentials: as §2
The test system of experiment [7] is Peritoneal macrophage cell. Put plainly: Ability to suppress TNFalpha production by LPS-activated peritoneal macrophages form C57BL/6 mice at 8 ug/ml. It is filed as functional, Mus musculus.
For experiment [8], the system named is Peritoneal macrophage cell. Put plainly: Ability to suppress […] production by LPS-activated peritoneal macrophages form C57BL/6 mice at 1 ug/ml. It is filed as functional, cell-based. To be noted: Mus musculus. The essentials:
as §1

Sequence of Cannabinoid receptor 1 (P20272 whole entry): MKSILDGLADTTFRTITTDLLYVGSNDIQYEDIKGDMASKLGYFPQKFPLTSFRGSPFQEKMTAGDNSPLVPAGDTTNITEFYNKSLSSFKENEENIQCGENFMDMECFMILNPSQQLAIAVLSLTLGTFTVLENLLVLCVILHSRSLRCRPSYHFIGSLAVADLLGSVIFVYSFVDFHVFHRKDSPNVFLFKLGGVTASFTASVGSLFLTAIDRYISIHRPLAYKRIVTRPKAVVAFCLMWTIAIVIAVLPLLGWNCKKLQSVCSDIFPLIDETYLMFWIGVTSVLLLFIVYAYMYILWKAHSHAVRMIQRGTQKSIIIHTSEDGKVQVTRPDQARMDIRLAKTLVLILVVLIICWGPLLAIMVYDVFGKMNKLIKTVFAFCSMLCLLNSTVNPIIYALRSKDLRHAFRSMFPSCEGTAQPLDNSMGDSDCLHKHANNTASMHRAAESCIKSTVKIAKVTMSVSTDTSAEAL

Take `C=C(C)[C@@H]1CCC(C)CC1c1c(O)cc(CCCCC)cc1O` (some centres not stated): the result in experiment [1] and in experiment [2] was Active.
By Ki is commonly meant the equilibrium dissociation constant of an inhibitor or competing ligand from its target. The low end stands for higher affinity, the high end for lower affinity. Regarding `CCCCCc1cc(O)c(C2C=C(C)CC[C@H]2C(C)C)c(O)c1` (some centres not stated), the outcome in experiment [1], in experiment [2], in experiment [3] (Mus musculus) and in experiment [4] was Active. The compound further showed a Ki in experiment [5] of over 1000 nM.
Take `C=C(C)[C@@H]1CCC(C)=CC1c1c(O)cc(C(C)(C)CCCCCC)cc1O` (some centres not stated): the figures for the Activity in experiment [6] and in experiment [7] were 60% and 73%, respectively. Further, the outcome in experiment [1], in experiment [2], in experiment [3] (Mus musculus) and in experiment [4] was Active. The Ki in experiment [5] is over 10000 nM.
For the compound `CCCCCCC(C)(C)c1cc(O)c(C2CC(C)CC[C@H]2C(C)C)c(O)c1` (some centres not stated), in experiment [6], the Activity amounted to 25%. Further, the outcome in experiment [7] (Mus musculus) was inactive. Moreover, in experiment [5], the Ki came to 17 nM.
With `C=C(C)[C@@H]1CCC(C)=C[C@H]1c1c(O)cc(CCCCC)cc1O` [CANNABIDIOL], the outcome in experiment [6] (Mus musculus), in experiment [1], in experiment [2] and in experiment [7] (Mus musculus) was Active. Moreover, the Activity in experiment [3] is recorded as 12%.
On to `CCCCCCC(C)(C)c1cc(O)c(C2C=C(C)CC[C@H]2C(C)C)c(O)c1` (some centres not stated), for which the result in experiment [6] (Mus musculus), in experiment [3] (Mus musculus) and in experiment [7] (Mus musculus) was inactive. Also, the affinity in experiment [5], expressed as Ki, was 124 nM.
As for `CCCCCc1cc(O)c(C2CC(C)CC[C@H]2C(C)C)c(O)c1` (some centres not stated), the outcome in experiment [1], in experiment [2], in experiment [3] (Mus musculus), in experiment [4] and in experiment [8] was Active. This compound also came in with a Ki in experiment [5] of 145 nM.
